Experimental findings from ChEMBL document CHEMBL4196056, “Zirconium catalyzed synthesis of 2-arylidene Indan-1,3-diones and evaluation of their inhibitory activity against NS2B-NS3 WNV protease” (Eur J Med Chem, 2018) are described below.

The source made the active and inactive calls. No cut-off for these calls is given here.

Data set [1] has as its system West Nile virus. Kind of data set: Inhibition of recombinant West Nile virus NS2B-NS3 protease at 16 umol/L using pERTKR-AMC as substrate preincubated for 30 mins followed by substrate addition by fluorescence assay. An outline of the steps:
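Single-point screen of purified, pre-activated recombinant WNV NS2B-NS3 at 1 ng µL-1 final, in 50 mmol L-1 Tris with 30% glycerol, pH 9.5, and 1% DMSO final. Enzyme and compound (16 µmol L-1 final) were held 30 min at 21-22 °C before pERTKR-AMC was added. Fluorescence (ex 360/em 460 nm) was read continuously, with buffer/DMSO as negative control. Triplicate wells in three independent experiments; one-way ANOVA.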

Data set [2] in a line: (§1) Inhibition of recombinant West Nile virus NS2B-NS3 protease using pERTKR-AMC as substrate preincubated for 30 mins followed by substrate addition by fluorescence assay. A digest of the protocol:
(§2)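 Same protease format (1 ng µL-1 enzyme, Tris/30% glycerol pH 9.5, 30 min preincubation at 21-22 °C, pERTKR-AMC, ex 360/em 460 nm). Eight inhibitor concentrations spanning 66-0.5 µmol L-1 were tested, with reads every 30 s for 5 min. Triplicate wells in three independent experiments; IC50 from four-parameter nonlinear regression (Hill slope).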

In data set [3] the test system is West Nile virus. The description is as §1. A digest of the protocol: as §2
Data set [4] in a line: Non-competitive inhibition of recombinant West Nile virus NS2B-NS3 protease using pERTKR-AMC as substrate preincubated for 30 mins followed by substrate addition by Lineweaver-Burk plot analysis. An outline of the steps:
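Kinetic series with WNV protease at 37.04 nmol L-1 (1 ng µL-1), inhibitor at 2, 4 and 8 µmol L-1, and pERTKR-AMC at five levels ([…] as printed). Fluorescence was read every 30 s in triplicate wells, and velocities (RFU/min) were computed for each substrate/inhibitor pair. Ki came from nonlinear enzyme-kinetics regression.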

Data set [5] can be described thus: Cytotoxicity against African green monkey Vero cells after 24 hrs by MTT assay. The format is cell-based. Conditions: chlorocebus sabaeus. A digest of the protocol: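 Vero cells (5 x 10^4/well) were exposed for 24 h at 37 °C to eight concentrations (4-1000 µmol L-1) in MEM with 2% FBS and 1% DMSO. MTT was added for 4 h, formazan was dissolved in DMSO, and absorbance was read at 550 nm. CC50 was derived by curve fitting.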
For orientation: Tetrazolium assays rely on reduction of a dye to a coloured formazan, in cell work by metabolically active cells.

In the next data set the test system is dengue virus type 1. Kind of data set: Antiviral activity against Dengue virus 1 infected in African green monkey Vero cells assessed as decrease in viral infection preincubated for 1 hr followed by cell addition and subsequent incubation for 1 hr and measured after 5 to 6 days by crystal violet staining-based assay. The format is functional, organism-based. A digest of the protocol:
(§3)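 Virucidal plaque-reduction format. Virus suspension (50-100 PFU) was mixed 1:1 with compound at 3, 6, 12, 25, 50 or 100 µmol L-1 and held 1 h at 37 °C. The mixture went onto Vero monolayers (8 x 10^5 cells/well) for 1 h adsorption with shaking, then a 3% CMC overlay in 2x DMEM with 2% FBS for 5-6 days. Cells were formaldehyde-fixed and crystal violet-stained, plaques were counted, and EC50 came from nonlinear regression.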

The subject of a further data set is dengue virus type 2. Briefly: Antiviral activity against Dengue virus 2 infected in African green monkey Vero cells assessed as decrease in viral infection preincubated for 1 hr followed by cell addition and subsequent incubation for 1 hr and measured after 5 to 6 days by crystal violet staining-based assay. The data set is classed as functional, organism-based. An outline of the steps:
as §3

For another data set, the system named is dengue virus type 3. Kind of data set: Antiviral activity against Dengue virus 3 infected in African green monkey Vero cells assessed as decrease in viral infection preincubated for 1 hr followed by cell addition and subsequent incubation for 1 hr and measured after 5 to 6 days by crystal violet staining-based assay. The format is functional, organism-based. An outline of the steps: as §3

Another data set has as its system dengue virus type 4. Kind of data set: Antiviral activity against Dengue virus 4 infected in African green monkey Vero cells assessed as decrease in viral infection preincubated for 1 hr followed by cell addition and subsequent incubation for 1 hr and measured after 5 to 6 days by crystal violet staining-based assay. The format is functional, organism-based. A digest of the protocol:
as §3

The nature of data set [6]: Selectivity index, ratio of CC50 for African green monkey Vero cells to EC50 for Dengue virus 1 infected in African green monkey Vero cells. The format is toxicity. The settings on record: Vero cells infected with Dengue virus 1, read-out: Ratio CC50/EC50. An outline of the steps:
(§4)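 Selectivity index calculated as CC50 from the 24 h Vero MTT assay divided by EC50 from the virucidal plaque-reduction assay for each DENV serotype.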

A short description of data set [7]: Selectivity index, ratio of CC50 for African green monkey Vero cells to EC50 for Dengue virus 2 infected in African green monkey Vero cells. The data set is classed as toxicity. The settings on record: Vero cells infected with Dengue virus 2, read-out: Ratio CC50/EC50. An outline of the steps:
as §4

Data set [8] in a line: Selectivity index, ratio of CC50 for African green monkey Vero cells to EC50 for Dengue virus 3 infected in African green monkey Vero cells. The data set is classed as toxicity. Conditions: Vero cells infected with Dengue virus 3, read-out: Ratio CC50/EC50. A digest of the protocol:
as §4

Data set [9] can be described thus: Selectivity index, ratio of CC50 for African green monkey Vero cells to EC50 for Dengue virus 4 infected in African green monkey Vero cells. The settings on record: Vero cells infected with Dengue virus 4, read-out: Ratio CC50/EC50. The format is toxicity. An outline of the steps: as §4

For `O=C1C(=Cc2ccc([N+](=O)[O-])cc2)C(=O)c2ccccc21`, the inhibition result in the data set on West Nile virus [1] was “inactive”.

`O=C1C(=Cc2ccc(Br)cc2)C(=O)c2ccccc21`: in the data set with West Nile virus [1], the inhibition result was “inactive”.

As for `O=C1C(=Cc2ccc(F)cc2)C(=O)c2ccccc21`, the inhibition result in the data set with West Nile virus [1] was “inactive”.

For the compound `COc1cc(C=C2C(=O)c3ccccc3C2=O)cc(OC)c1O`, in the data set with West Nile virus [1], the inhibition result is “Active”.

Consider `CN(C)c1ccc(C=C2C(=O)c3ccccc3C2=O)cc1`, for which the inhibition result with West Nile virus [1] is “inactive”.

With `COc1ccc(C=C2C(=O)c3ccccc3C2=O)cc1`, in the data set on West Nile virus [1], the inhibition result was “inactive”.

With `O=C1C(=Cc2ccc(O)c(O)c2)C(=O)c2ccccc21`, the IC50 in [2] came out at 3 µM. Moreover, the figures for the inhibition entry in the data set with West Nile virus [3] and with West Nile virus [1] were “Dose-dependent effect” and 100%, respectively. Also, in data set [4], the Ki worked out at 1.25 µM. Moreover, in [5], half-maximal cytotoxicity (CC50 at 24 h) was put at 268 µM. Further, the EC50 in the data set with dengue virus type 1 turned out to be 7.97 µM; in the data set with dengue virus type 2, 20.4 µM; in the data set with dengue virus type 3, 1.82 µM; in the data set with dengue virus type 4, 29.9 µM. Also, the selectivity ratio amounted to 34 in data set [6], 13 in data set [7], 147 in data set [8] and 9 in data set [9].

Regarding `COc1ccc(C=C2C(=O)c3ccccc3C2=O)cc1O`, the inhibition result with West Nile virus [1] is “Active”.

`COc1cc(C=C2C(=O)c3ccccc3C2=O)cc(OC)c1OC`: in the data set on West Nile virus [1], the inhibition result is “inactive”.

Regarding `O=C1C(=Cc2ccco2)C(=O)c2ccccc21`, the inhibition entry with West Nile virus [1] is “inactive”.

For `O=C1C(=Cc2ccccc2)C(=O)c2ccccc21`, the inhibition result in the data set with West Nile virus [1] was “inactive”.

For `O=C1C(=Cc2ccc3c(c2)OCO3)C(=O)c2ccccc21`, the inhibition entry in the data set on West Nile virus [1] is “inactive”.

As for `COc1cc(C=C2C(=O)c3ccccc3C2=O)ccc1O`, in the data set with West Nile virus [1], the inhibition entry was “Active”.

With `N#Cc1ccc(C=C2C(=O)c3ccccc3C2=O)cc1`, the inhibition result with West Nile virus [1] was “inactive”.

As to `COc1ccc(C=C2C(=O)c3ccccc3C2=O)cc1OC`, in the data set on West Nile virus [1], the inhibition result was “inactive”.

For the compound `O=C1C(=Cc2ccc(O)cc2)C(=O)c2ccccc21`, the IC50 in data set [2] is 11 µM. Further, the inhibition entry with West Nile virus [3] was “Dose-dependent effect”; in the data set with West Nile virus [1] it was 41%. The inhibition constant (Ki) in [4] was found to be 12.3 µM. In data set [5], this compound came in with a CC50 at 24 h of 89.7 µM. For the same compound, the EC50 in the data set on dengue virus type 1 worked out at 46.6 µM; in the data set with dengue virus type 2 it was 39.2 µM; in the data set on dengue virus type 3 it was 21 µM; with dengue virus type 4, 55.9 µM. Further, the selectivity ratio in data set [6] was found to be 2; in data set [7], 2; in data set [8], 4; in [9], 2.

What is called inhibition is the share of the control response that was lost under treatment. As a reminder, the IC50 is the midpoint of a concentration-inhibition curve. In general, Ki refers to a dissociation constant, usually derived from enzyme kinetics or from competition with a known ligand. For orientation: CC50 means the concentration at which the toxic effect on the cells reaches its halfway point. Broadly, the EC50 is the concentration that produces a half-maximal response.
